The test system of the data set is MS2 coat protein. Description: apparent Kd, MS2 coat protein; higher = weaker binding; RNA-MaP array; FMN 200 µM where present. An outline of the steps:
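Apparent Kd: the median of filtered binding-curve fits from single clusters. Designs were transcribed on Illumina sequencing-chip clusters by stalled E. coli RNA polymerase and titrated with SNAP-549-labelled MS2 coat protein from 0.7 or 1.5 nM, doubling to 3 µM, in 100 mM Tris-HCl pH 7.5, 80 mM KCl, 4 mM MgCl2, BSA, DTT, yeast tRNA and Tween-20. Each series ran without and then with constant ligand, and green signal was normalised to red-channel RNA signal and control-cluster median Fmax.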

The mark [1] stands for this setting: designed as: OFF switch for flavin mononucleotide, no ligand.
[2] abbreviates: ligand present: flavin mononucleotide, designed as: OFF switch for flavin mononucleotide.
The mark [3] stands for this setting: designed as: ON switch for flavin mononucleotide, no ligand.
Where [4] appears, read: ligand present: flavin mononucleotide, designed as: ON switch for flavin mononucleotide.

For the sequence “CAGUACUGAGGAUAUACAUGAGGAUCACCCAUGUGUUCCAGCUAGGAGACUAGCAAAAGUAGAAGGCAGUACUG”, the apparent Kd (as a rule, the concentration giving half-maximal binding under the conditions of the assay) is, setting by setting: under setting [1], 27 nM; under setting [2], 345 nM.
As to “GUUACAUGAGGAUCACCCAUGUAUGUGUGGGAGUAAGUGUCUUAGGAUAUCUAUUAUUUAAUUUAAGAGAAGGAAGAUUGUUGU”, the “apparent Kd” value under setting [3] stood at 118 nM and the “apparent Kd” value under setting [4] was found to be 133 nM.
For the sequence “UCCUUCUGUUGAGGAUAUGUAAGACAGCGACUGCUAUUGCGGCACGCUGAUACAGAAGGCAACAUGAGGAUCACCCAUGUUCAA”, the “apparent Kd” value under setting [1] was determined as 22.9 nM and the “apparent Kd” value under setting [2] was 199 nM.
For the sequence “GCCAUCGCAUGAGGAUAUGGUCACCUUUGGUGACCAGAAGGCAUGUCAUAAGACAUGAGGAUCACCCAUGUAGUUAAGAUGGCA”, the “apparent Kd” value under setting [3] is 843 nM and the “apparent Kd” value under setting [4] came to 48 nM.
The matching figures for “GGAUAUGUCGUCUACAUGAGGAUCACCCAUGUCGAUAGACAUGAGGAUAUCGAUAAGAAUUGUAUCGAGAAGGUAUGUAGGUCC”: 23 nM and 30.2 nM.
The corresponding values for “GGACGUCACAUGAACAUGAGGAUCACCCAUGUAAAUUCUCAUGAGGAUAUGGAACCUAAUUGGUUCCAGAAGGCAUGGACGUCC” are 1270 nM and 381 nM.
Turning to “UUAUUAUAUGUAGGAUAUGCAUAUUAUUAUUAUGCAGAAGGACAUGAGGAUCACCCAUGUAUAUUAUUAUUAUAUAUUAUGUAU”, the “apparent Kd” value by setting is: under setting [1], 36.3 nM; under setting [2], 61 nM.
The corresponding values for “UCGCGGGUGCAGAAGGGAUAGGCCUAUUUUCGUGGUAUCCAAACUUAACAUGAGGAUCACCCAUGUCAGGAUAUGCCCACGCGA” are 8.72 nM and 10.7 nM.
Regarding “GGAUGACAAAGUCAUCCAAAUCGAACAUGAGGAUCACCCAUGUAGGAUAUGCUACUCAAAGAGUAGCAGAAGGACAUGUGCUUU”, the “apparent Kd” value is 37.1 nM under setting [1] and 196 nM under setting [2].
The corresponding values for “UUAAAUCAUGUAGGAUAUGCAUGGCGAAGCUACGCAGAAGGACAUGAGGAUCACCCAUGUUAUAGCGUCCAAGUAAGGAUGCAA” are 84.8 nM and 269 nM.
The matching figures for “GAUAGGACAGAGAAGGUACGUGCUAGAGAUACUAGCAAAAUUACCUCACAUGAGGAUCACCCAUGUAAGGAUAUCUGUCCUAUC”: 4.82 nM and 5.54 nM.
The corresponding values for “UCCUGACAUGAGGAUCACCCAUGUUAGGAUAUGGCUUAGGGCGCGUCUGUGUGUUGGGUUAGAAGGGAUGUGGG” are 17.6 nM and 16.8 nM.
On to “GUUUCACAUGAGGAUCACCCAUGUGAGGAUAUGGUUUCGCUGGCCGUAGCCAGUGGAACCAGAAGGCGCAUGAU”, for which the “apparent Kd” value by setting is: under setting [1], 36.5 nM; under setting [2], 41.3 nM.
Consider “GCGUUGAACGAGAAGGCCAAUACAUGAGGAUCACCCAUGUUUAGAUGUUUUGGAGGAUAUCGUACGUAUUCAAUAUUGCAACGC”, for which the “apparent Kd” value reads like this: under setting [1], 10.9 nM; under setting [2], 9.94 nM.
The matching figures for “GGUACUCAAAGAGUACUUGGUCGAACAUGAGGAUCACCCAUGUAGGAUAUGCAAAGCUAGAAGUAGCAGAAGGACAUGUGCAGC”: 14.4 nM and 22.1 nM.
The corresponding values for “AGAAACUACGAGAAGGACAUGAGGAUCACCCAUGUUUCCACUUAGUGGUAUGUAGGAUAUCGUAGUUUCAGGAUCGUGAGAUCA” are 5.81 nM and 6.39 nM.
With “AAGUCUGGACGAGGAUAUCAGCUGUAUCUGGCGUCAACAUGAGGAUCACCCAUGUUGCUAUAGGGUGAGAAGGCGUUUGGGCAA”, the “apparent Kd” value runs as follows: under setting [3], 84.9 nM; under setting [4], 19.9 nM.
Regarding “CCCUCACAUGAGGAUCACCCAUGUGAGGAUAUGCAUUCCAAAGCGAGCUUUGAGAAGAGUAGAAGGCACUGGUG”, the “apparent Kd” value under setting [1] was found to be 17.1 nM and the “apparent Kd” value under setting [2] turned out to be 19.9 nM.
Turning to “AACAUGUGAGGAUAUGUCACAUGGCUCUUCGGAGCAAGAUGACAGAAGGCACAUGAGGAUCACCCAUGUGCAUC”, the “apparent Kd” value is, setting by setting: under setting [1], 13.8 nM; under setting [2], 22.6 nM.
For “AUUAUACAUGAGGAUCACCCAUGUAAUUAAUCUAGUAAGAUCUAGGAUAUCAGCUCGAAUAGAGCUGAGAAGGAGAUCACAUGU”, the “apparent Kd” value amounted to 53.6 nM under setting [3] and 20.7 nM under setting [4].
The matching figures for “UGUUGUAUUACAGGAUAUCUAUGAUUUUUAUUUAGAGAAGGGUAUUCACAUGAGGAUCACCCAUGUAUAUACGAGGAAGUUGUG”: 46.1 nM and 51.7 nM.
With “CGAUGACAAAGUCAUCGAAUACGAACAUGAGGAUCACCCAUGUAGGAUAUGCUACUCAAAGAGUAGCAGAAGGACAUGUGUCUU”, the “apparent Kd” value runs as follows: under setting [1], 31.4 nM; under setting [2], 154 nM.
For the sequence “GACCUGACAUAAUAAUGUAGAAAUACAUGAGGAUCACCCAUGUAGGAUAUGCAGUGGAAUACACUGCAGAAGGACAUAGUCAGG”, the “apparent Kd” value runs as follows: under setting [1], 15.9 nM; under setting [2], 22.9 nM.
Consider “CACGAUGAUGUAGGAUAUAUACUGGAAUACAGUAUAGAAGGACAUGAGGAUCACCCAUGUUAAGUGCCUCCAAGUAACAUCGUG”, for which the “apparent Kd” value runs as follows: under setting [1], 17.2 nM; under setting [2], 25.4 nM.
The corresponding values for “UCACGGUAUGUAGGAUAUGCAUAGCAUUGCUAUGCAGAAGGACAUGAGGAUCACCCAUGUAUGUAUUCCAUACUAAUCCCGUGG” are 5.57 nM and 5.66 nM.
The corresponding values for “AAAGAUGGAGGAUAUACAUGAGGAUCACCCAUGUAGAAAAAAAAUUGGGAAAAAGAAAGUAGAAGGCCAAAAAA” are 41 nM and 91.1 nM.
The corresponding values for “UGGUGUGAAGGAUAUACAUGAGGAUCACCCAUGUAUGAGGUGGAGGUUGAGGUGGAGGGUAGAAGGUCAGGUGG” are 27.3 nM and 27 nM.
As to “CACUGCAAUGUAGGAUAUCGACUGGAAUACAGUCGAGAAGGACAUGAGGAUCACCCAUGUCAUCCUAAUAAUAAAUAAGCAGUG”, the “apparent Kd” value under setting [1] is 14.4 nM and the “apparent Kd” value under setting [2] was 19.5 nM.
The matching figures for “GGAUGACAAAGUCAUCCAAAUCGAACAUGAGGAUCACCCAUGUAGGAUAUGCUACUGAAACAGUAGCAGAAGGACAUGUGCUUU”: 35.3 nM and 187 nM.
Turning to “GCAGGUUAAGUCAGGAUAUACCUAUGGAUACAUAGGUAGAAGGGACAUGAGGAUCACCCAUGUGGCUCACCUGC”, the “apparent Kd” value is, setting by setting: under setting [1], 24.2 nM; under setting [2], 40.2 nM.
Consider “GGGUACAUCGGAGGAUAUCAUGUAAAUACAUGAGGAUCACCCAUGUCGAUGAAGACAUCGGAGAUUGAGAAGGCCGAUGUACCG”, for which the “apparent Kd” value came to 1070 nM under setting [3] and 76.3 nM under setting [4].
For “CCGGCUGCUGUGAGGAUAUGCCUGUGGGUGCGUGGGUAGAAGGCACAUGAGGAUCACCCAUGUCCUGCGGCUCC”, the “apparent Kd” value by setting is: under setting [1], 877 nM; under setting [2], 311 nM.
As to “UGUCAUUUACAGAAGGGUAGUUGGGUUUUACAUGAGGAUCACCCAUGUUUUACAGGAUAUGUGUUUUGUUAAUAUUAAAGUUCA”, the “apparent Kd” value under setting [1] was determined as 72.9 nM and the “apparent Kd” value under setting [2] was found to be 113 nM.
The matching figures for “GCUGCAUAGGCAGGAUAUGCAACAAUGAGAUGAAAAUACAUCUCAUUGACAUGAGGAUCACCCAUGUAGAAGGGCCUGUGCAGU”: 16.3 nM and 18.9 nM.
The corresponding values for “CUGAUGUUAGGAUAUCAGGUCACGCGCGAAGGCGCGCGGCAUGAGAAGGAACAUGAGGAUCACCCAUGUGACGA” are 42.8 nM and 160 nM.
As for “GUAACAUGAGGAUCACCCAUGUAUAGAACACUCAAUAGAUCUGAGGAUAUAGUGGAAUUUACACACUAGAAGGCAGUGGGUACA”, the “apparent Kd” value runs as follows: under setting [3], 53.9 nM; under setting [4], 31.9 nM.
